Results taken from ChEMBL document CHEMBL1135284 (Bioorg Med Chem Lett, 2002).

Legend:
[1] = tested on: Rattus norvegicus; assay: Thrombin time was determined after (iv) bolus dose of 0.75 mg/kg followed by an infusion of 50 ug/kg/min in rat arterial thrombosis model; assay type: functional
[2] = tested on: Rattus norvegicus; assay: Mean occlusion time after (iv) bolus dose of 0.75 mg/kg followed by an infusion of 50 ug/kg/min was determined in rat arterial thrombosis model; assay type: functional
[3] = tested on: Rattus norvegicus; assay: Activated partial thromboplastin time was determined after (iv) bolus dose of 0.75 mg/kg followed by an infusion of 50 ug/kg/min in rat arterial thrombosis model; assay type: functional
[4] = Oral bioavailability; assay type: ADME, organism-based; conditions: rat, in vivo
Outline: (§1)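 Conscious rats dosed by oral route (30 mg/kg) and iv bolus (0.15 mg/kg). Thrombin time tracked over time after each dose. %F derived by comparing areas under the TT-versus-time curves for the two routes.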

[5] = Bioavailability was reported; assay type: ADME, organism-based; conditions: rat, in vivo; outline: as §1

bioavailability [4] [%]	bioavailability [5] [%]	SMILES	TT [1] [s]	MOT [2] [min]	aPTT [3] [s]
–	–	Cc1cc(C(=N)N)ccc1CNC(=O)[C@@H]1CC[C@H]2CN(S(=O)(=O)C(c3ccccc3)c3ccccc3)CC(=O)N21	354	>60	42
2.2	–	N=C(N)N1CCC(CNC(=O)[C@@H]2CC[C@H]3CN(S(=O)(=O)CC(c4ccccc4)c4ccccc4)CC(=O)N32)CC1	214	36	35
1.9	–	N/C(=N/O)N1CCC(CNC(=O)[C@@H]2CC[C@H]3CN(S(=O)(=O)C(c4ccccc4)c4ccccc4)CC(=O)N32)CC1	230	46	28
–	–	N=C(N)c1ccc(CNC(=O)[C@@H]2CC[C@H]3CN(S(=O)(=O)C(c4ccccc4)c4ccccc4)CC(=O)N32)cc1	631	51	54
0.1	–	N=C(N)[C@H]1CC[C@H](CNC(=O)[C@@H]2CC[C@H]3CN(S(=O)(=O)C(c4ccccc4)c4ccccc4)CC(=O)N32)CC1	724	44	54
–	–	N=C(N)N1CCC(CNC(=O)[C@@H]2CC[C@H]3CN(S(=O)(=O)C(c4ccccc4)c4ccccc4)CC(=O)N32)CC1	154	52	28
~0.5	–	N/C(=N\O)N1CCC(CNC(=O)[C@@H]2CC[C@H]3CN(S(=O)(=O)Cc4ccccc4)CC(=O)N32)CC1	–	–	–
–	–	N=C(N)c1ccc(CNC(=O)[C@@H]2CC[C@H]3CN(S(=O)(=O)CC(c4ccccc4)c4ccccc4)CC(=O)N32)cc1	636	>60	74
~0.5	–	N=C(N)c1ccc(CNC(=O)[C@@H]2CC[C@H]3CN(S(=O)(=O)Cc4ccccc4)CC(=O)N32)cc1	–	–	–
–	1.5	N[C@H]1CC[C@H](CNC(=O)[C@@H]2CC[C@H]3CN(S(=O)(=O)CC(c4ccccc4)c4ccccc4)CC(=O)N32)CC1	150	37	35
0.7	–	N/C(=N/O)N1CCC(CNC(=O)[C@@H]2CC[C@H]3CN(S(=O)(=O)CC(c4ccccc4)c4ccccc4)CC(=O)N32)CC1	148	45	26
2.7	–	N/C(=N/O)N1CCC(CNC(=O)[C@@H]2CC[C@H]3CN(S(=O)(=O)CCc4ccccc4)CC(=O)N32)CC1	146	49	25
–	–	N=C(N)N1CCC(CNC(=O)[C@@H]2CC[C@H]3CN(C(=O)CC(c4ccccc4)c4ccccc4)CC(=O)N32)CC1	85	21	29
–	–	Nc1ccc(CNC(=O)[C@@H]2CC[C@H]3CN(S(=O)(=O)CC(c4ccccc4)c4ccccc4)CC(=O)N32)cn1	51	30	19
–	–	N/C(=N/O)N1CCC(CNC(=O)[C@@H]2CC[C@H]3CN(C(=O)CC(c4ccccc4)c4ccccc4)CC(=O)N32)CC1	63	35	23
–	–	Cc1nc(N)ccc1CNC(=O)[C@@H]1CC[C@H]2CN(S(=O)(=O)C(c3ccccc3)c3ccccc3)CC(=O)N21	102	>60	27
–	–	N[C@H]1CC[C@H](CNC(=O)[C@@H]2CC[C@H]3CN(S(=O)(=O)C(c4ccccc4)c4ccccc4)CC(=O)N32)CC1	216	>60	44
